Bioassay records deposited in PubChem BioAssay by several laboratories.
Compounds with a hit are over-represented: about 3.6% of the library has one in this group of screens.
AHR activator: human AHR activation | 320,000 compounds, 2.5% hits | AID 2796 | activation, % at 5 µM | AHR-responsive luciferase reporter cells, luminescence; in the data active means activation above about 47%;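 further: 0% = vehicle wells and 100% = reference agonist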
STAT3 activator: increases IL-6 driven STAT3 reporter signal | U3A cells, IL-6 STAT3-luciferase reporter, luminescence; 100% = signal with IL-6 EC80 alone | activation (% of control), % at 5.6 µM | 190,000 compounds, 0.91% hits | AID 871;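 active means activation above the screen-wide mean of compound activation plus 3 SD, cut at about 130% in these data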;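 further: 0% = background luminescence of wells with medium and substrate only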
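System – human U3A cells carrying STAT3-luciferase construct · Probe or stimulus – Interleukin-6, 33 ng/mL · Schedule – compound 1 h, then IL-6 6 h at 37 °C · Signal – luminescence from STAT3-driven luciferase reporter · Evaluation – percent of IL-6-only median luminescence · Benchmarks – IL-6-only high control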
HSF1 inh: HSF1 inhibition; NIH3T3-HGL HSE-luciferase, MG132-induced, luminescence 8 h; active compounds read low; activity change, negative = inhibition, % at 7.5 µM (by protocol); 300,000 compounds, 0.77% hits; AID 2098;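 active means more than half of replicate wells show activity change below -50%, luminescence cut by over half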;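 further: luciferase reports HSF-1 transcriptional activity via heat shock element; 0% = median of DMSO wells and -100% = zero luminescence signal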
PolyA inh: yeast polyadenylation inhibition; AID 1875; S. cerevisiae SKY197-pL101 polyadenylation reporter, beta-gal luminescence; efflux-impaired pdr1/pdr3 knockout yeast; score 100 = 6 SD above DMSO; activity score, % at 12 µM; 300,000 compounds, 0.02% hits;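 active means lowest replicate activity score at least 50, where 100 means six control SD above control mean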;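 further: yeast exposed to compound for 9 h at 30 °C; higher score means more reporter readthrough which indicates perturbed polyadenylation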
Hsp70 act: transcriptional activators of Hsp70; AID 1203; HeLa Hsp70 promoter luciferase reporter, luminescence; scaled: vehicle 0, proteasome-inhibitor control 100%; 200,000 compounds, 0.04% hits; activation, % at 10 µM;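 active means activation above the mean across all tested compounds plus 3 SD, cutoff set per campaign, cut at about 5.5% in these data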;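 further: 100% = MG132 at 30 µM as the positive control and 0% = DMSO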
PERK inh: inhibitors of human PERK kinase; CHO PERK-DD fusion, SEAP luminescence translation reporter; 220,000 compounds, 0.17% hits; Q9NZJ5; inhibition, % at 5.6 µM; AID 1416;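 active means inhibition above the mean inhibition of all tested compounds plus 3 SD, set separately per screening campaign, cut at about 2.9% in these data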;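 further: PERK kinase domain activated by AP20187 dimerizer at 100 nM; 0% = DMSO with dimerizer and 100% = rapamycin at 8.4 µM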
Target sequence (Q9NZJ5 whole entry, looked up, the tested form may be a part): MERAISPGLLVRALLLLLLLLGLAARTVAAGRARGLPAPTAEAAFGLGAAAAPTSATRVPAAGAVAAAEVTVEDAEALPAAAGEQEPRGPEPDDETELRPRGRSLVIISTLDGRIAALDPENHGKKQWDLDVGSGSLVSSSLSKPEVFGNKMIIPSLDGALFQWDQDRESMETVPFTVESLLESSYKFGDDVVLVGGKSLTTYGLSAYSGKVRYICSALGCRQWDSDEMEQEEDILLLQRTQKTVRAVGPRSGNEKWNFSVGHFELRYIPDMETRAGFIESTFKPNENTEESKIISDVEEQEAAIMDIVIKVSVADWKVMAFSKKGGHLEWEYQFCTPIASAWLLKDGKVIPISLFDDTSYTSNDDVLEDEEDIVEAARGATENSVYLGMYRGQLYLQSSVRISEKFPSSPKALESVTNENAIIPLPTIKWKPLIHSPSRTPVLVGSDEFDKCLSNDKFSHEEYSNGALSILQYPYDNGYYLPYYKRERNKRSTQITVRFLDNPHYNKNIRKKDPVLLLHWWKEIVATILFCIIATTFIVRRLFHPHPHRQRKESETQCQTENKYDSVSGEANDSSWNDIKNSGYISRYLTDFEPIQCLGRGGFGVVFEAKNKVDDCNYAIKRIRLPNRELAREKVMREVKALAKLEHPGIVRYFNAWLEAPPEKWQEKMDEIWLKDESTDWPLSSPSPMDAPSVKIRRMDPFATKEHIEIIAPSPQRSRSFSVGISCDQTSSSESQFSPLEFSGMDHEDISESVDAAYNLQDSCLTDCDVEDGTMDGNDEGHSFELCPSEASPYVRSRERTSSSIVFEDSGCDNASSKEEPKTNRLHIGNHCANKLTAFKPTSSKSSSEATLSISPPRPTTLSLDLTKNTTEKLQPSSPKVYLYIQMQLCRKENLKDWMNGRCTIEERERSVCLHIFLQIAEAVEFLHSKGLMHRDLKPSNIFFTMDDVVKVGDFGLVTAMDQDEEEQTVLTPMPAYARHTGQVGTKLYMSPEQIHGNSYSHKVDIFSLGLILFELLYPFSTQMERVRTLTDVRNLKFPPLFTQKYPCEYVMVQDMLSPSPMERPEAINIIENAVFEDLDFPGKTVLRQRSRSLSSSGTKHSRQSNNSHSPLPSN
* marks the source's active call; other numbers are inactive results; . = no result given.

SMILES	AHR activator	STAT3 activator	HSF1 inh	PolyA inh	Hsp70 act	PERK inh
CCOC(=O)Cc1c(C)nc2cc(-c3ccc(Cl)cc3)[nH]n2c1=O	58*	110	0	0	0	1
[O-][n+]1c2cc(C(F)(F)F)ccc2c2n1CCN=C2c1ccc(Cl)cc1	63*	.	-1	9	.	.
CCc1nc(SCC(=O)Nc2cc(OC)ccc2OC)c2c(C)c(C)sc2n1	1	.	-2	8	.	.
CCc1nnc(NS(=O)(=O)c2ccc(NCc3cc(Cl)cc(Cl)c3O)cc2)s1	1	.	-8	-17	.	.
O=C(CN1C(=O)c2ccccc2S1(=O)=O)NCc1cccs1	-2	.	-39	3	.	.
COc1c(C)cc(Br)cc1C(=O)NC(=S)NCc1ccco1	11	.	-11	-66	.	.
COc1cc2c(cc1NC(=O)CSc1nc3ccc(C)cc3[nH]1)oc1ccccc12	57*	97	48	2	0	-1
Cc1noc(C)c1C(=O)N1CCC(Cc2ccccc2)CC1	-4	94	-2	-17	0	0
CCOc1cc(C(=O)N2CCC(CC3CC(c4cccc(Br)c4)=NO3)(C(=O)NCC3CCCCC3)CC2)cc(OCC)c1OCC (stereo unspecified)	4	.	0	27	.	.
COc1ccccc1NC(=O)c1cc(C)nc2ccccc12	74*	101	-2	18	0	0
COc1ccccc1C1C=C(c2ccc(C)cc2)Nc2nnnn21 (stereo unspecified)	54*	90	-1	-10	0	0
COc1ccc(Br)cc1S(=O)(=O)Nc1ncccc1C	5	101	-88*	0	0	0
CCCn1c(NC(=O)CCS(=O)(=O)c2ccc(C)cc2)nc2ccccc21	0	.	-1	-16	.	.
N/C(=N\OC(=O)c1ccccc1Cl)c1ccncc1	59*	92	-3	-3	0	0
CC(C)n1nnnc1-c1cc(Cl)cc(Cl)c1	-2	97	4	1	0	3.5*
Cc1cc(NC(=O)Nc2ccc(Cl)c(Cl)c2)no1	14	.	1	5	.	.
O=C(O)c1cc(N/N=C/c2cccc3ccccc23)ccc1Cl	26	.	-11	-8	.	.
COc1ccc(-c2nnc(C)c3nocc23)cc1	5	.	1	8	.	.
C/C(=N\NC(=O)c1nnn(-c2nonc2N)c1C(C)C)c1ccc2ccccc2c1	-2	.	-5	5	.	.
Cc1ccc(/C=C2\SC(=S)N(CCCC(=O)Nc3cccnc3)C2=O)cc1	-20	.	-60*	-1	.	.
O=C(c1ccc([N+](=O)[O-])cc1[N+](=O)[O-])n1cnc2ccccc21	59*	109	4	24	0	0
CCc1ccc(-c2csc(NC(=O)C3=COCCO3)n2)cc1	6	.	.	.	.	.
CC(=O)Nc1ccc(-c2csc(N/N=C\c3ccncc3)n2)cc1	61*	.	-3	-3	.	0
CC(C)(C)c1ccc(C(=O)O/N=C(\N)c2ccccc2)cc1	10	.	-93*	-23	.	.
CCCCN(C(=O)c1ccc(-c2ccc([N+](=O)[O-])cc2)o1)c1c(N)n(CC(C)C)c(=O)[nH]c1=O	1	.	.	.	.	.
SMILES	AHR activator	STAT3 activator	HSF1 inh	PolyA inh	Hsp70 act	PERK inh
CC(C)(C)OC(=O)C[C@@H]1C/C=C\C[C@H](CC(=O)N[C@H](CO)Cc2ccccc2)C(=O)N[C@@H](Cc2c[nH]c3ccccc23)COC1=O	11	.	.	.	.	.
Cc1cccc(NC2(C(F)(F)F)N=C(c3ccccc3)NC2=O)n1 (stereo unspecified)	-3	100	-57*	22	0	2
CN1CCN(CCNC(=O)Nc2ccc(Cl)cc2)CC1	2	.	-3	-3	.	.
N/C(=N\OC(=O)c1ccc(Cl)cc1Cl)c1ccccn1	7	28	-65*	-22	-1	0
O=C(Nc1cc(Cl)c(Cl)cc1Cl)c1cccnc1	40	.	2	19	.	.
Cc1cc(C(F)(F)F)nc(Nc2nc(C)c3ccccc3n2)n1	58*	102	2	-16	0	0
O=C(O)c1c2c(nc3ccc(S(=O)(=O)N4CCC(C(=O)NC5CCCCCC5)CC4)cc13)CCCC2	1	92	10	-2	0	2
CC(=O)c1c(C)[nH]c(C(=O)Nc2ccccc2Cl)c1C	59*	.	9	-15	.	.
COc1cccc2cc(C(=O)OC3CCN(C)CC3)c(=O)oc12	1	101	-68*	-17	0	0
